26 compounds from ChEMBL document CHEMBL5055628, “Anticancer properties of indole derivatives as IsoCombretastatin A-4 analogues” (Eur J Med Chem, 2021) can be followed below.

One data set deals with HCT-116. Nature of the data set: Cytotoxicity against human HCT-116 cells assessed as inhibition of cell growth measured after 72 hrs by CellTiter-Glo reagent based luminescence assay. The class given is functional. The settings on record: HCT-116, 72 h. In short, it runs like this: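 Cells (HCT-116 in McCoy's 5A; U87-MG in DMEM 4.5 g/L glucose; all with 10% serum, 1% glutamine, 37 °C, 5% CO2) seeded at 3 × 10³/well, treated after 24 h with 10 final concentrations by serial dilution; vehicle controls. After 72 h, CellTiter-Glo luminescence; IC50 from four- or five-parameter logistic fit, triplicate, mean of three experiments.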

Data set [1] in a line: Metabolic stability in human liver microsomes assessed as half life measured after 96 hrs by HPLC-MS/MS analysis. The class given is ADME, Microsome. In short, it runs like this:
(§1)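 Compound (100 μM final) incubated at 37 °C with rat or human liver microsomes (1 mg/mL protein, pH 7.4) and NADPH-generating system; triplicate aliquots at 0–144 h quenched with isoCA-4 internal standard and ethyl acetate, quantified by HPLC-MS/MS against calibration curves.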
On the technique in general: Liver microsomes are a subcellular fraction often used to study metabolism.

Data set [2] can be described thus: Drug metabolism in rat liver microsomes assessed as O-demethylated metabolite formation measured after 96 hrs by ESI-HRMS assay. The class given is ADME, Microsome. In short, it runs like this: (§2)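 Rat or human liver microsomes at 1 mg/mL final protein in 10 mM buffer, pH 7.4, prewarmed to 37 °C with an NADPH-generating system (0.6 mM NADP, 6.4 mM glucose-6-phosphate, 2 U/mL G6P dehydrogenase). Substrate 100 μM final; shaken at 37 °C. Triplicate aliquots taken at 0–96 h (up to 144 h), ethyl acetate quench with internal standard, then HPLC-MS/MS (positive ESI, m/z 150–450, CID).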

Data set [3] can be described thus: Drug metabolism in rat liver microsomes assessed as hydroxylated metabolite formation measured after 96 hrs by ESI-HRMS assay. The class given is ADME, Microsome. In short, it runs like this: (§3)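 Compound at 100 μM final incubated at 37 °C with rat or human liver microsomes (1 mg/mL protein, 10 mM buffer pH 7.4) plus NADPH-generating system (0.6 mM NADPNa4, 6.4 mM glucose-6-phosphate, 2 U/mL G6PDH). After 96 h, ethyl acetate extraction and HPLC-MS/MS (positive ESI, m/z 150–450, collision-induced dissociation) to identify metabolites.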

A short description of data set [4]: Metabolic stability in rat liver microsomes assessed as half life measured after 96 hrs by HPLC-MS/MS analysis. The class given is ADME, Microsome. In short, it runs like this: as §1
The nature of data set [5]: Drug metabolism in human liver microsomes assessed as O-demethylated metabolite formation measured after 96 hrs by ESI-HRMS assay. The class given is ADME, Microsome. In short, it runs like this:
as §2

Data set [6] in a line: Drug metabolism in human liver microsomes assessed as hydroxylated metabolite formation measured after 96 hrs by ESI-HRMS assay. The class given is ADME, Microsome. In short, it runs like this:
as §3

Data set [7] is described as follows: Inhibition of porcine brain tubulin polymerization incubated for 30 mins followed by cooling on ice for 10 mins and measured by UV spectrometer assay. The class given is tissue-based, Sus scrofa. In short, it runs like this:
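Porcine brain tubulin (Shelanski isolation) in 0.1 M MES, 1.5 mM GTP, 1 mM EGTA, 1 mM β-ME, 1 mM MgCl2, pH 6.7, diluted to 1.5 mg/mL; ligand or DMSO 30 min at 20 °C, 10 min on ice. Assembly by 450 nm turbidity on 4→37 °C shift, plateau minus baseline vs no-ligand control (100%); IC50 from mono-exponential fit of ligand:tubulin ratio, three independent experiments.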

A further data set relates to HT-1080. Nature of the data set: Cytotoxicity against human HT-1080 cells assessed as inhibition of cell growth measured after 72 hrs by CellTiter-Glo reagent based luminescence assay. The class given is functional. To be noted: HT-1080, 72 h.
The test system of a further data set is MDA-MB-231. Nature of the data set: Cytotoxicity against human MDA-MB-231 cells assessed as inhibition of cell growth measured after 72 hrs by CellTiter-Glo reagent based luminescence assay. The class given is functional. To be noted: MDA-MB-231, 72 h. In short, it runs like this: (§4)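 Cells seeded at 3 × 10³/well and grown 24 h. A549, MDA-MB231, K562 and K562R (doxorubicin-resistant) were in RPMI 1640; MiaPaCa2 and HT29 in DMEM (4.5 g/L glucose); all media had 10% FCS and 1% glutamine, at 37 °C and 5% CO₂. Cells got 10 final concentrations by serial dilution, with vehicle controls, for 72 h. CellTiter-Glo luminescence was read after 15 min. Triplicate runs; IC50 from four- or five-parameter logistic fits.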
Background: In ATP-based viability assays light output follows the ATP content of the culture.

The next data set deals with HT-29. Nature of the data set: Cytotoxicity against human HT-29 cells assessed as inhibition of cell growth measured after 72 hrs by CellTiter-Glo reagent based luminescence assay. The class given is functional. To be noted: HT-29, 72 h. In short, it runs like this: as §4
The test system of another data set is K-562R. Nature of the data set: Cytotoxicity against human K-562R cells assessed as inhibition of cell growth measured after 72 hrs by CellTiter-Glo reagent based luminescence assay. The class given is functional. In short, it runs like this:
as §4

The subject of the next data set is MIA PaCa-2. Nature of the data set: Cytotoxicity against human MIA PaCa-2 cells assessed as inhibition of cell growth measured after 72 hrs by CellTiter-Glo reagent based luminescence assay. The class given is functional. The settings on record: MIA PaCa-2, 72 h. In short, it runs like this: as §4
Another data set has as its system A549. Nature of the data set: Cytotoxicity against human A549 cells assessed as inhibition of cell growth measured after 72 hrs by CellTiter-Glo reagent based luminescence assay. The class given is functional. To be noted: A549, 72 h. In short, it runs like this: as §4
In a further data set the test system is K562. Nature of the data set: Cytotoxicity against human K562 cells assessed as inhibition of cell growth measured after 72 hrs by CellTiter-Glo reagent based luminescence assay. The class given is functional. The settings on record: K562, 72 h. In short, it runs like this:
as §4

Bounds are passed on as bounds.

Regarding `Cc1nc(N(C)c2ccc3c(c2)cc2n3CCOC2)c2ccccc2n1`, the IC50 – broadly, the concentration at which inhibition is half-maximal – in the data set on HCT-116 worked out at 0.0104 µM.
Consider `C=C(c1cc(OC)c(OC)c(OC)c1)c1ccc2c(c1)cc1n2CCOC1`, for which the IC50 in the data set on HCT-116 worked out at 0.0235 µM.
For `COc1cc2nc(Cl)nc(N(C)c3ccc4c(c3)cc3n4CCOC3)c2cc1OC`, in the data set with HCT-116, the IC50 was found to be 0.361 µM.
Turning to `CCn1c(CO)cc2cc(N(C)c3cc(OC)c(OC)c(OC)c3)ccc21`, the IC50 with HCT-116 amounted to 0.987 µM.
The same measure, in the same setting: for `Cc1cc(N(C)c2ccc3c(c2)cc2n3CC=CC2)c2ccccc2n1` the value was 0.0052 µM.
Consider `COCc1cc2cc(N(C)c3cc(OC)c(OC)c(OC)c3)ccc2n1C`, for which the IC50 with HCT-116 came to 0.0475 µM.
For `C=C(c1cc(OC)c(OC)c(OC)c1)c1ccc2c(c1)cc1ccccn12`, the IC50 in the data set on HCT-116 is 0.213 µM.
Consider `CCn1c(CO)cc2cc(N(C)c3cc(C)nc4ccccc34)ccc21`, for which the IC50 in the data set with HCT-116 worked out at 0.0216 µM.
`C=C(c1cc(OC)c(OC)c(OC)c1)c1ccc2c(c1)cc1n2CC=CC1`: the IC50 in the data set on HCT-116 was found to be 0.97 µM.
The same measure, in the same setting: for `COCOCc1cc2cc(N(C)c3cc(C)nc4ccccc34)ccc2n1C` the value was 0.0443 µM.
Consider `CN(c1ccc2c(c1)cc1n2CCOC1)c1cc(C#N)nc2ccccc12`, for which the IC50 in the data set on HCT-116 was found to be 0.0028 µM.
`C=C(c1ccc2c(c1)cc(CO)n2C)c1cc(C)nc2ccccc12`: the IC50 in the data set on HCT-116 was found to be 0.00125 µM.
For `C=C(c1ccc2c(c1)cc(CO)n2CC)c1cc(C)nc2ccccc12`, in the data set on HCT-116, the IC50 turned out to be 0.00147 µM.
Take `Cc1cc(N(C)c2ccc3c(c2)cc2ccccn23)c2ccccc2n1`: the IC50 with HCT-116 worked out at 0.0784 µM.
On to `Cc1cc(N(C)c2ccc3c(c2)cc2n3CCOC2)c2ccccc2n1`, for which the IC50 in the data set on HCT-116 amounted to 0.00322 µM.
`C=C(c1cc(OC)c(OC)c(OC)c1)c1ccc2c(c1)cc(CO)n2CC`: the values for the half-life in data set [1] and in data set [4] were 89 h and 70 h, respectively. In addition, the Drug metabolism result in data set [2], in data set [3], in data set [5] and in [6] was “Metabolite_Detected” throughout. Further, the IC50 was 0.00052 µM in the data set on HCT-116 and 2.9 µM in data set [7].
As to `COc1cc(N(C)c2ccc3c(c2)cc2n3CC=CC2)cc(OC)c1OC`, the half-maximal inhibitory concentration (IC50) in the data set with HCT-116 was 0.959 µM.
For `Cc1cc(N(C)c2ccc3c(c2)cc(CO)n3C)c2ccccc2n1`, the IC50 with HCT-116 worked out at 0.0164 µM.
Take `Cc1nc(N(C)c2ccc3c(c2)cc2ccccn23)c2ccccc2n1`: the IC50 in the data set on HCT-116 turned out to be 0.00687 µM.
Regarding `C=C(c1ccc(OC)c(O)c1)c1cc(OC)c(OC)c(OC)c1`, the half-life (commonly the time needed for the level to fall by half in the phase considered) is 30 h in [1] and 18 h in data set [4]. In addition, the Drug metabolism result in [2], in data set [3], in [5] and in data set [6] was “Metabolite_Detected” each time. Also, the IC50 with HT-1080 is 0.00091 µM; in the data set on MDA-MB-231 it was 0.00198 µM; in the data set with HT-29, > 0.1 µM; in the data set with K-562R, 0.00513 µM; in the data set on HCT-116, 0.00064 µM; in the data set on MIA PaCa-2 it was 0.00301 µM. In addition, the IC50 worked out at 0.0527 µM with A549 and 0.00426 µM in the data set on K562.
As to `COCc1cc2cc(N(C)c3cc(C)nc4ccccc34)ccc2n1C`, the IC50 in the data set on HCT-116 is 0.0102 µM.
`C=C(c1ccc2c(c1)cc1n2CC=CC1)c1cc(C)nc2ccccc12`: the IC50 in the data set with HCT-116 is 0.0257 µM.
For `C=C(c1cc(OC)c(OC)c(OC)c1)c1ccc2c(c1)cc(CO)n2C`, the IC50 in the data set on HCT-116 is 0.00212 µM.
As to `C=C(c1cc(OC)c(OC)c(OC)c1)c1ccc2c(c1)cc(COC)n2C`, in the data set on HCT-116, the IC50 was 0.0724 µM.
Still for that read-out and setting: to `COc1cc(N(C)c2ccc3c(c2)cc2n3CCOC2)cc(OC)c1OC` belongs 0.0292 µM.
For the compound `C=C(c1ccc2c(c1)cc1n2CCOC1)c1cc(C)nc2ccccc12`, the IC50 in the data set on HCT-116 stood at 0.109 µM.
